From ChEMBL document CHEMBL3286096, “Synthesis, biological evaluation and docking study of 3-aroyl-1-(4-sulfamoylphenyl)thiourea derivatives as 15-lipoxygenase inhibitors” (Eur J Med Chem, 2014) come the findings set out here.

A word on the pIC50: it is the negative decadic logarithm of the IC50, by convention in mol/L.

pIC50: −log10 of the molar value. Active and inactive are the calls of the source. No cut-off for these calls is given here.

System in the first experiment: not listed separately
In words: Inhibition of soybean 15-LOX1 by UV spectrophotometric analysis. More on the design: species or system Glycine max.
Settings: not given
As to `NS(=O)(=O)c1ccc(NC(=S)NC(=O)c2ccc([N+](=O)[O-])cc2)cc1`, the IC50 entry is “ND(Insoluble)”. Turning to `NS(=O)(=O)c1ccc(NC(=S)NC(=O)c2ccc3ccccc3c2)cc1`, the IC50 entry is reported as “Not Active”.

The same experiment, now with this note: read-out: IC50.
As for `NS(=O)(=O)c1ccc(NC(=S)NC(=O)c2ccco2)cc1`, the pIC50 was 4.35. Regarding `Cc1ccc(C(=O)NC(=S)Nc2ccc(S(N)(=O)=O)cc2)cc1`, the pIC50 was 4.55. Still for that read-out and setting: then `NS(=O)(=O)c1ccc(NC(=S)NC(=O)c2ccc(Cl)cc2)cc1`, with 4.60. The same measure, in the same setting: then `NS(=O)(=O)c1ccc(NC(=S)NC(=O)c2ccccc2Cl)cc1`, with 4.73; and `NS(=O)(=O)c1ccc(NC(=S)NC(=O)c2ccc(Cl)cc2Cl)cc1`, with 4.63. Take `O=c1c(O)c(-c2ccc(O)c(O)c2)oc2cc(O)cc(O)c12` [QUERCETIN]: the pIC50 was 4.74. Still for that read-out and setting: then `NS(=O)(=O)c1ccc(NC(=S)NC(=O)c2cccc(Cl)c2)cc1`, with 5.17; and `NS(=O)(=O)c1ccc(NC(=S)NC(=O)c2cc(F)c(F)c(F)c2F)cc1`, with 4.90; and `COc1ccc(C(=O)NC(=S)Nc2ccc(S(N)(=O)=O)cc2)cc1`, with 4.64.

Turning to `NS(=O)(=O)c1ccc(NC(=S)NC(=O)c2ccccc2)cc1`, the pIC50 is 5.22. As for `NS(=O)(=O)c1ccc(NC(=S)NC(=O)c2cccc(F)c2)cc1`, the pIC50 was 5.06.

`Cc1ccccc1C(=O)NC(=S)Nc1ccc(S(N)(=O)=O)cc1`: the pIC50 was 5.09. For the compound `Cc1cccc(C(=O)NC(=S)Nc2ccc(S(N)(=O)=O)cc2)c1`, the negative logarithm of the IC50 (pIC50) was 5.74.

Turning to `NS(=O)(=O)c1ccc(NC(=S)NC(=O)c2cccs2)cc1`, the pIC50 was 4.44.

The test system of a further experiment is PC-12. In words: Neuroprotective activity against H2O2-induced rat differentiated PC12 cell death assessed as increase in cell viability at 5 uM after 24 hrs by MTT assay. The format is functional, cell-based.
Settings: not given
The essentials:
(§1)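 Rat PC12 cells grown in RPMI 1640 with 10% FCS, penicillin and streptomycin, then differentiated by a previously reported protocol. Differentiated cells were pretreated with compound at 1, 5 or 10 for 3 h before H2O2 exposure. Viability was read by MTT 24 h later and expressed relative to the H2O2-treated group.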
(In general: Tetrazolium assays rely on reduction of a dye to a coloured formazan, in cell work by metabolically active cells.)
Regarding `O=c1c(O)c(-c2ccc(O)c(O)c2)oc2cc(O)cc(O)c12` [QUERCETIN], the result was Active.

The next experiment has as its system PC-12. In words: Neuroprotective activity against H2O2-induced rat differentiated PC12 cell death assessed as increase in cell viability at 1 to 10 uM after 24 hrs by MTT assay. Format: functional, cell-based.
Settings: not given
The method in brief: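 Rat PC12 cells were grown in RPMI 1640 with 10% FCS plus penicillin/streptomycin, then differentiated by a published protocol. Differentiated cells were pretreated with compound at 1, 5 and 10 for 3 h before H₂O₂ exposure, with quercetin 5 as reference. Viability was measured by MTT after 24 h and expressed relative to the H₂O₂-treated group.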
With `Cc1cccc(C(=O)NC(=S)Nc2ccc(S(N)(=O)=O)cc2)c1`, the result was Active.

System in another experiment: not listed separately
As to the kind of experiment: Neuroprotective activity against H2O2-induced rat differentiated PC12 cell death assessed as increase in cell viability at 10 uM after 24 hrs by MTT assay. The format is functional, PC-12.
Settings: not given
The method in brief: as §1
Turning to `Cc1cccc(C(=O)NC(=S)Nc2ccc(S(N)(=O)=O)cc2)c1`, the Activity turned out to be 50%.
